From PubChem BioAssay
An excerpt weighted towards active compounds, which were near 1.6% of everything screened.
FID counter – compounds displacing fluorescent DNA intercalator, primary screen, artefact control for HCV NS3 helicase inhibitor project, biochemical, FID fluorescence | DNA fluorescent intercalator displacement | inhibition, % at 7.9 µM | 290,000 compounds, 0.17% hits; in the data active = inhibition above about 37%;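 note: higher means more ethidium bromide displaced from hairpin DNA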
core dimer inh – inhibitors of HCV core protein dimerization, primary screen, biochemical, TR-FRET, high-throughput | TR-FRET GST/Flag-core106 dimerization, 1536-well | inhibition, % at 5 µM | 300,000 compounds, 0.33% hits;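 active = inhibition above the mean of all tested compounds plus 3 SD, set per screening campaign, cut at about 45% in these data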
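Material: Tagged HCV core106 pair (GST and Flag) | Amount: GST-core106 13.5 nM, Flag-core106 17 nM | Medium: KF-containing HEPES buffer, pH 7.45, DTT, CHAPS, BSA | Reagent: Eu donor and XL665 acceptor anti-tag antibodies | Schedule: 4 h at 22.5 °C | Technique: Time-resolved FRET, ex 340 nm, em 617 and 671 nm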
VIM-2 inh – VIM-2 metallo-beta-lactamase inhibitors, primary screen, biochemical, epi-absorbance readout, Pseudomonas aeruginosa enzyme; purified VIM-2, nitrocefin hydrolysis, epi-absorbance fluorescence; inhibition, % at 5.6 µM; 290,000 compounds, 0.89% hits; AID 1527, 2009;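 active = inhibition above the mean of all tested compounds plus 3 SD, cutoff set per screening run, cut at about 7.5% in these data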;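 note: red hydrolysis product quenches plate fluorescence so inhibitors raise well fluorescence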
IMP-1 inhibitor – IMP-1 metallo-beta-lactamase inhibitors, primary screen, biochemical, epi-absorbance readout, Pseudomonas aeruginosa enzyme; metallo-beta-lactamase IMP-1 (Pseudomonas aeruginosa); purified IMP-1, nitrocefin hydrolysis, epi-absorbance fluorescence; inhibition, % at 5.6 µM; 290,000 compounds, 0.45% hits;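 active = inhibition above the mean plus 3 SD of all compounds in the same screening run, cut at about 4.5% in these data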
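System: purified IMP-1 / Input: IMP-1 dispensed at 0.2 nM / Medium: 50 mM HEPES pH 7.1, 50 µM ZnSO4, 0.05% Brij 35 / Timing: 15 min enzyme–compound preincubation, then 25 min nitrocefin reaction, 25 °C / Technique: plate fluorescence quenching by hydrolysis product, ex 480/em 530 nm / Repeats: singlicate testing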
Large screens that a line does not name were inactive.

COc1ccc(C(C(=O)NC2CCCC2)N(C(=O)c2snc(-c3ccc(F)cc3)c2N)c2ccc(OC)cc2)cc1 (configuration not stated)	core dimer inh 48
Cc1ccc(NC(=O)Cc2ccc(-c3ccccc3)cc2)nc1	IMP-1 inhibitor 11.9
CCc1ccccc1NC(=O)CN(C)S(=O)(=O)c1ccc(-c2ccc(=O)[nH]n2)s1	none
CCCN1CCN(CCCNC(=O)c2ccc3c(Cl)c4c(nc3c2)CCCC4)CC1	VIM-2 inh 8.4
CCc1[nH]nc2c1C1(CCN(C(=O)c3ccccc3)CC1)C(C#N)=C(N)O2	VIM-2 inh 11
CSc1nc(NCc2ccccc2)c2c3c(sc2n1)CN(C)CC3	none
COc1ccccc1-c1cn(-c2ccccc2)c(=S)[nH]1	none
Cn1c(N)c(C(=O)COC(=O)c2cc(C(F)(F)F)nc3ccccc23)c(=O)n(Cc2ccccc2)c1=O	none
CCOc1cc(/C=C2\C(=O)N(c3cccc(C(=O)O)c3)N=C2C(F)(F)F)ccc1OCC(=O)Nc1ccccc1OC	FID counter 43
Cc1c(NC(=O)/C(=C\c2ccccc2)NC(=O)c2ccccc2)c(=O)n(-c2ccccc2)n1C	none
COc1ccc(N(CC(=O)N/N=C/c2ccc(-c3ccc([N+](=O)[O-])cc3)o2)S(=O)(=O)c2ccc(C)cc2)cc1Cl	core dimer inh 63.0
CC[N+](CC)(CC)CCCCOc1ccc2c(c1)C(=O)c1cc(OCCCC[N+](CC)(CC)CC)ccc1-2	FID counter 90
O=C(CSc1ccc(-c2ccco2)nn1)c1ccccc1	core dimer inh 47.9
c1ccc(COc2cccc(CNCc3ccccn3)c2)cc1	VIM-2 inh 8.2
C=CCn1c(SCC(=O)Nc2ccc3c(c2)OCO3)nnc1-c1cc(Br)ccc1O	none
Cc1nc2c(sc(=S)n2Cc2ccco2)c(=O)n1CC(=O)Nc1ccccc1	none
Cc1ncc(CO)c(/C=N/NC(=O)c2ccc(Br)cc2)c1O	none
O=C(O)C1CCN(c2nc(-c3ccccc3)c3cc(Br)ccc3n2)CC1	none
O=C(O)C1C2C=CC3(O2)C1C(=O)N1c2ccccc2C2OCCC2C13 (configuration not stated)	VIM-2 inh 11
O=C(Cc1ccc(S(=O)(=O)N2CCOCC2)s1)Nc1nc2c(s1)CCCC2	core dimer inh 84.0
COc1ccc(Cl)cc1NC(=O)Cn1nnc(C(=O)NCc2ccc3c(c2)OCO3)c1N	IMP-1 inhibitor 18
Cc1ccc(-c2cc(C(=O)Nc3ccccn3)c3ccccc3n2)o1	core dimer inh 64
CCOC(=O)N1CCN(C(=S)NC(=O)c2cncc(Br)c2)CC1	IMP-1 inhibitor 5.4
O=C(Nc1ccc(F)c(Cl)c1)C1CC2CCC1C2 (configuration not stated)	none (no result: FID counter, VIM-2 inh, IMP-1 inhibitor)
CCCCN(C)CCNC(=O)c1cc2c(=O)[nH]c3ccccc3c2n1C	VIM-2 inh 8.6
Cc1occc1-c1nnc(-c2cc([N+](=O)[O-])cc([N+](=O)[O-])c2)o1	core dimer inh 49
COc1ccc(-c2csc(N3CCC(c4ccccc4)C3)n2)cc1 (configuration not stated)	none
O=C(Nc1cccc([N+](=O)[O-])c1)c1cccc(C(=O)Nc2cccc([N+](=O)[O-])c2)c1	IMP-1 inhibitor 8.7
CCOc1cccc(OCCOCCn2cnc3ccccc3c2=O)c1	none
Cc1c(OCC(=O)NCC2CCC(C(=O)NCCCO)CC2)ccc2c(-c3ccccc3)cc(=O)oc12 (configuration not stated)	none
Cc1ccc(NC(=O)Cc2ccc(Cl)cc2)nc1	none (no result: FID counter, VIM-2 inh, IMP-1 inhibitor)
CN(C)c1cc(-c2ccc(Cl)c(Cl)c2)oc(=O)c1Cl	IMP-1 inhibitor 5.4
CC(OC(=O)c1cc2ccccc2cc1O)C(=O)Nc1ccc(S(N)(=O)=O)cc1 (configuration not stated)	none
Cc1nc2ccccc2c2c1C(=O)N(Cc1cccnc1)C2=O	VIM-2 inh 11
CC1(C)S[C@@H]2[C@H](NC(=O)COc3ccccc3)C(=O)N2C1C(=O)OCC1CCCCC1 (some centres not stated)	none (no result: FID counter, VIM-2 inh, IMP-1 inhibitor)
CCN1CCc2c(sc(N)c2C#N)C1	none
COc1ccc(S(=O)(=O)N2CCOCC2)cc1NC(=O)COC(=O)c1ccc(C)s1	none (no result: core dimer inh)
CC1CCCN(C(=O)CSc2ncccn2)C1 (configuration not stated)	none
Cc1cnc(NC(=O)Cc2ccc(C)c(C)c2)s1	IMP-1 inhibitor 8.7
O=C(CN1CCN(c2ccc(Cl)cc2)CC1)NCc1ccccc1	none
